Experimental data reported in ChEMBL document CHEMBL1152409, “Constituents of the moss Polytrichum commune” (J Nat Prod, 2009).

What was measured:
Assay type in all cases: functional, cell-based
[1] = tested on: A549; assay: Cytotoxicity against human A549 cells after 24 hrs by MTT assay; conditions: A549, 24 h
Procedure, shortened: (§1)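 Cell lines from ATCC were seeded at 3000 cells per well and exposed to a range of compound concentrations 24 h after seeding. Treatment lasted 24 h. MTT was then added and plates were incubated for a further 24 h. Viability was read as absorbance at 570 nm, and IC50 was determined.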

[2] = Cytotoxicity against human cells 6T-CEM after 24 hrs by MTT assay; procedure, shortened: as §1
[3] = tested on: MDA-MB-435; assay: Cytotoxicity against human MDA-MB-435 cells after 24 hrs by MTT assay; conditions: MDA-MB-435, 24 h; procedure, shortened: as §1
[4] = tested on: HepG2; assay: Cytotoxicity against human HepG2 cells after 24 hrs by MTT assay; conditions: HepG2, 24 h; procedure, shortened: as §1
[5] = tested on: LoVo; assay: Cytotoxicity against human LoVo cells after 24 hrs by MTT assay; procedure, shortened: as §1

Measured: IC50

O=C1C[C@@H](c2ccccc2)Oc2cc(O)cc(/C=C/c3ccccc3)c21 [COMMUNIN B]
> 5 µg/mL: all assays above

O=C1C[C@@H]2c3ccccc3O[C@H]3c4ccc(O)cc4-c4c(O)cc(O)c1c4[C@H]23 [OHIOENSIN H]
> 5 µg/mL: all assays above

O=C1C[C@@H](c2ccccc2)Oc2cc(O)cc(/C=C\c3ccccc3)c21 [COMMUNIN A]
> 5 µg/mL: all assays above
